Experimental data gathered from unrelated publications.
BCHE: Cholinesterase (BCHE, Homo sapiens, UniProt P06276)
Oprk1: Kappa-type opioid receptor (Oprk1, Mus musculus, UniProt P33534)

With C=CCOc1ccc(C(=O)/C=C/c2ccc(OC)cc2)c(OS(C)(=O)=O)c1I the IC50 was 53.8 µM (BCHE; enzyme activity; inhibitor).
CC(C)[C@H](CN1CCc2ccccc2C1)NC(=O)c1cccc(-c2cccc(O)c2)c1 gave a Ki of 0.87 µM (Oprk1; ligand displacement; radioligand).
The EC50 of CCCC(=O)CC(=O)N[C@H]1CCOC1=O is reported as 13 µM (qscR (Pseudomonas aeruginosa, UniProt G3XD77); reporter gene; agonist).
C=CCOc1ccc(C(=O)/C=C/c2ccc(OC)cc2)c(OS(=O)(=O)c2ccccc2[N+](=O)[O-])c1I has an IC50 of 14.2 µM (BCHE; enzyme activity; inhibitor).
COc1c2c(cc3c1-c1c(cc4c(c1OC)OCO4)C[C@H](C)[C@H](C)C3)OCO2 gave an IC50 of over 100 µM (BCHE; enzyme activity; inhibitor; Ellman).
CC(C)c1cc2c(c(O)c1O)[C@@]1(C(=O)O)CCCC(C)(C)[C@@H]1CC2 gave an IC50 of 0.00066 µM (BCHE; enzyme activity; inhibitor).
For C=CCOc1ccc(C(=O)/C=C/c2cccc(F)c2)c(OS(=O)(=O)c2ccc(OC)cc2)c1I, the IC50 was 14.5 µM (BCHE; enzyme activity; inhibitor).
The Ki of CC(C)c1cc2c(c(O)c1O)[C@@]13CCCC(C)(C)[C@@H]1[C@@H](O)[C@@H]2OC3=O is reported as 0.00033 µM (BCHE; enzyme activity; inhibitor; absorbance).
CC(C)[C@@H](CN1CCc2ccccc2C1)NC(=O)Cc1c[nH]c2ccccc12 has a Ki of 2.75 µM (Oprk1; ligand displacement; radioligand).
Cn1cc2cc(C(F)(F)c3nnc4ccc(-c5cnn(C6CC6)c5)nn34)c(F)cc2n1 gave an IC50 of over 1 µM (Fibroblast growth factor receptor 4 (FGFR4, Homo sapiens, UniProt P22455); enzyme activity; inhibitor; ADP detection).
The IC50 of CC(=O)N[C@H]1[C@@H](O[C@@H]2O[C@H](C[C@@H](O)[C@H]3O[C@@H](n4ccc(=O)[nH]c4=O)[C@H](O)[C@@H]3O)[C@H](O)[C@H](O)[C@H]2NC(=O)/C=C/CCCCCCCCCC(C)C)O[C@H](CO)[C@@H](O)[C@@H]1O is reported as 1.53 µM (UDP-N-acetylglucosamine--dolichyl-phosphate N-acetylglucosaminephosphotransferase (Homo sapiens, UniProt Q9H3H5); enzyme activity; inhibitor).
CCCC[C@H](NC(C)=O)C(=O)N[C@H]1CC(=O)NCCCC[C@@H](C(=O)N2CCC[C@@H]2C(=O)N[C@@H](C(=O)N2CCC[C@@H]2C(N)=O)C(C)C)NC(=O)[C@H](Cc2c[nH]c3ccccc23)NC(=O)[C@H](CCCNC(=N)N)NC(=O)[C@@H](Cc2ccccc2)NC(=O)[C@@H]2CCCN2C1=O gave an EC50 of 0.00089 µM (Melanocortin receptor 4 (MC4R, Homo sapiens, UniProt P32245); cAMP; agonist).
For Cc1c(CC(=O)N[C@@H](CN2CCc3ccccc3C2)C(C)C)cccc1[N+](=O)[O-], the Ki was 3.38 µM (Oprk1; ligand displacement; radioligand).
CC(C)c1cc2c(c(O)c1O)[C@@]13CCCC(C)(C)[C@@H]1[C@H](OC3=O)[C@H]2O has a Ki of 0.0002 µM (BCHE; enzyme activity; inhibitor; absorbance).
C=CCOc1ccc(C(=O)/C=C/c2cccc(F)c2)c(OS(C)(=O)=O)c1I has an IC50 of 19.2 µM (BCHE; enzyme activity; inhibitor).
For CC(C)c1cc2c(c(O)c1O)[C@@]13CCCC(C)(C)[C@@H]1C[C@@H]2OC3=O, the Ki was 0.0003 µM (BCHE; enzyme activity; inhibitor; absorbance).
For COc1cc(/C=C/C(=O)O)ccc1OCc1cn(CC(=O)Nc2ccc(Cl)cc2Cl)nn1, the IC50 was 12 µM (BCHE; enzyme activity; inhibitor; Ellman).
